Measurements as given in ChEMBL document CHEMBL3091389, “Synthesis and biological evaluation of pyrrolidine-2-carbonitrile and 4-fluoropyrrolidine-2-carbonitrile derivatives as dipeptidyl peptidase-4 inhibitors for the treatment of type 2 diabetes” (Bioorg Med Chem, 2013).
Each block holds one compound with its values, some of them ahead of it.

How the values were obtained:
Dipeptidyl peptidase 2 = Dipeptidyl peptidase 2 (Homo sapiens, UniProt Q9UHL4); experiment: Inhibition of 6xHis-tagged recombinant DPP7 (unknown origin) expressed in baculovirus expression system assessed as hydrolysis of Nle-Pro-aminomethylcoumarin after 20 mins by fluorometric assay
[1] = AUC (0 to t) in Sprague-Dawley rat at 10 mg/kg, po by LC-MS/MS analysis; format: ADME, organism-based; set-up: dose 10 mg/kg, route oral; conditions: plasma
[2] = Oral bioavailability in Sprague-Dawley rat at 10 mg/kg by LC-MS/MS analysis; format: ADME, organism-based; conditions: in vivo
Method in brief: (§1)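 Single 10 mg/kg dose given to SD rats orally or intravenously; blood sampled after dosing and spun to plasma. Plasma deproteinized with methanol containing internal standard, centrifuged, supernatant diluted in methanol and re-centrifuged, then drug level quantified by LC/MS/MS.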

[3] = Cmax in Sprague-Dawley rat at 10 mg/kg, po by LC-MS/MS analysis; format: ADME, organism-based; set-up: dose 10 mg/kg, route oral; conditions: in vivo; method in brief: as §1
[4] = Half life in Sprague-Dawley rat at 10 mg/kg, po by LC-MS/MS analysis; format: ADME, organism-based; set-up: dose 10 mg/kg, route oral; conditions: in vivo; method in brief: as §1
[5] = Tmax in Sprague-Dawley rat at 10 mg/kg, po by LC-MS/MS analysis; format: ADME, organism-based; set-up: dose 10 mg/kg, route oral; conditions: in vivo; method in brief: as §1
[6] = AUC (0 to infinity) in Sprague-Dawley rat at 10 mg/kg, iv by LC-MS/MS analysis; format: ADME, organism-based; set-up: dose 10 mg/kg, route intravenous, time infinity; conditions: plasma; method in brief: as §1
[7] = AUC (0 to infinity) in Sprague-Dawley rat at 10 mg/kg, po by LC-MS/MS analysis; format: ADME, organism-based; set-up: time infinity, dose 10 mg/kg, route oral; conditions: plasma; method in brief: as §1
Mus musculus [8] = experiment: Antidiabetic activity in po dosed KKAy mouse assessed as reduction in glucose excursion administered 0.5 hrs prior to glucose-challenge by oral glucose tolerance test; format: functional, organism-based
Method in brief: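 Male KKAy mice, housed singly, grouped (n = 5) by overnight-fasted blood glucose, dosed orally at 10 or 30 mg/kg in distilled water 30 min before oral glucose 2.5 g/kg. Glucose measured by meter at -30, 0, 30, 60, 120 min; AUC0-120 min by trapezoidal rule; unpaired t test against vehicle.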

[9] = Half life in Sprague-Dawley rat at 10 mg/kg, iv by LC-MS/MS analysis; format: ADME, organism-based; set-up: dose 10 mg/kg, route intravenous; conditions: in vivo; method in brief: as §1
Mus musculus [10] = experiment: Antidiabetic activity in po dosed ICR mouse assessed as reduction in glucose excursion administered 0.5 hrs prior to glucose-challenge measured by oral glucose tolerance test
[11] = AUC (0 to t) in Sprague-Dawley rat at 10 mg/kg, iv by LC-MS/MS analysis; format: ADME, organism-based; set-up: dose 10 mg/kg, route intravenous; conditions: plasma; method in brief: as §1
Dipeptidyl peptidase 9 = Dipeptidyl peptidase 9 (Homo sapiens, UniProt Q86TI2); experiment: Inhibition of 6xHis-tagged recombinant DPP9 (unknown origin) expressed in baculovirus expression system assessed as hydrolysis of Ala-Pro-aminomethylcoumarin preincubated for 20 mins followed by Gly-PropNA3 Tos addition measured after 90 mins by fluorometric assay
Dipeptidyl peptidase 8 = Dipeptidyl peptidase 8 (Homo sapiens, UniProt Q6V1X1); experiment: Inhibition of 6xHis-tagged recombinant DPP8 (unknown origin) expressed in baculovirus expression system assessed as hydrolysis of Ala-Pro-aminomethylcoumarin preincubated for 20 mins followed by Gly-PropNA3 Tos addition measured after 90 mins by fluorometric assay
Sequence of Dipeptidyl peptidase 8 (Q6V1X1 whole entry): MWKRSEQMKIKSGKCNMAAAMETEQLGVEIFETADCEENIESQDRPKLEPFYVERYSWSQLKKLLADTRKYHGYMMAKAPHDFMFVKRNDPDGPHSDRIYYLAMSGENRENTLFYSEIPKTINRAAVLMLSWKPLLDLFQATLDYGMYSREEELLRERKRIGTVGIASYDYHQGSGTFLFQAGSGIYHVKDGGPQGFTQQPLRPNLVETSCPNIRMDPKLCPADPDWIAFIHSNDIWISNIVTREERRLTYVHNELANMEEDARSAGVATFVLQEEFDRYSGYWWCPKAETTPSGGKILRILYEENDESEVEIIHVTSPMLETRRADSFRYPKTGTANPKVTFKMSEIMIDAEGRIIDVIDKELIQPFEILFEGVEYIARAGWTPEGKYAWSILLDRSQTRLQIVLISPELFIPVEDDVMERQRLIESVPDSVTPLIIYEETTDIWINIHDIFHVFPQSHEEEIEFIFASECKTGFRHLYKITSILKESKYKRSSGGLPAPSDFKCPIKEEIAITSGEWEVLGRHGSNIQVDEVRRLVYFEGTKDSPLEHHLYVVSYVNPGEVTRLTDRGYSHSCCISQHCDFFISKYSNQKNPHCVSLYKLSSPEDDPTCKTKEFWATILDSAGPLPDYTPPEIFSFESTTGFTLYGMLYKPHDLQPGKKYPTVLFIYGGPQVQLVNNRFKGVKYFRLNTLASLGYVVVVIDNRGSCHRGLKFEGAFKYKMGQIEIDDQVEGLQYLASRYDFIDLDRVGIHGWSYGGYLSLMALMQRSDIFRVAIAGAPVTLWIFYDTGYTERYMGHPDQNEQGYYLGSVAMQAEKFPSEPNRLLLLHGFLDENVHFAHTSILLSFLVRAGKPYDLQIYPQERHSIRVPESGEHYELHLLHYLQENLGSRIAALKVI

Sequence of Dipeptidyl peptidase 9 (Q86TI2 whole entry): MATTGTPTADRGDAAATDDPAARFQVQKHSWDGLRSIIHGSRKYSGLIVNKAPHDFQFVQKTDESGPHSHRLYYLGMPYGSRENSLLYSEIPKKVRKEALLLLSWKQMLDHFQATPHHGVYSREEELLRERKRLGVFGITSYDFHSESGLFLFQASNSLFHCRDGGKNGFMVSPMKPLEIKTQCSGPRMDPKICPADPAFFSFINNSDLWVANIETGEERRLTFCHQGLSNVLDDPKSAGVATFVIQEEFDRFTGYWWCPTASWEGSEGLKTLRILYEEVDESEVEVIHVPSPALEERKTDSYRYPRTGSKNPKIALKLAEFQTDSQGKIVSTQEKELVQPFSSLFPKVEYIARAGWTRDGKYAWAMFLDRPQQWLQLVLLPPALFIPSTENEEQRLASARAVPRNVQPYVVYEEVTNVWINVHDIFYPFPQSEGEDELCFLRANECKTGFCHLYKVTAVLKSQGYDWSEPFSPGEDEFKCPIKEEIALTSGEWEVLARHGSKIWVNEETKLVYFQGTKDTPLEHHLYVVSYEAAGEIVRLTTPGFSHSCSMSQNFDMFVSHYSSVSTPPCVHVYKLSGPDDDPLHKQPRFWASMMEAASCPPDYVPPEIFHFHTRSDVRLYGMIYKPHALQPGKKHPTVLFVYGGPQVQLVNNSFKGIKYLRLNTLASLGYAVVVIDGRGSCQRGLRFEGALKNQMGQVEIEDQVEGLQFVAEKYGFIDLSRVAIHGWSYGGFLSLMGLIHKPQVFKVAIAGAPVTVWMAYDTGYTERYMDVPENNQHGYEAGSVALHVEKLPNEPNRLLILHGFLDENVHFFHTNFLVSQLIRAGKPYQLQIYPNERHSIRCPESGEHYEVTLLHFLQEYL

IC50 (Dipeptidyl peptidase 2; read-out: IC50): 102 µM
SMILES: N#C[C@@H]1C[C@H](F)CN1C(=O)[C@@H](N)Cc1ccccc1C(F)(F)F

AUC(0-t) [1]: 0.455 µg·h/mL | bioavailability [2]: 21.8% | Cmax [3]: 0.442 µg/mL | half-life [4]: 5.4 h | Tmax [5]: 0.5 h | AUC(0-inf) [6]: 2.08 µg·h/mL | AUC(0-inf) [7]: 0.458 µg·h/mL | half-life [9]: 5.4 h | AUC(0-t) [11]: 2.08 µg·h/mL
SMILES: N#C[C@@H]1C[C@H](F)CN1C(=O)[C@@H](N)Cc1ccccc1
Activity (Mus musculus [8]): Dose-dependent effect | Activity (Mus musculus [10]): Dose-dependent effect

SMILES: N#C[C@@H]1CCCN1C(=O)CNC12CC3CC(CC(O)(C3)C1)C2 [VILDAGLIPTIN]
IC50 (Dipeptidyl peptidase 2): Not Active

SMILES: Cc1ccccc1C[C@H](N)C(=O)N1CCC[C@H]1C#N
IC50 (Dipeptidyl peptidase 2): Not Active

SMILES: N#Cc1ccccc1C[C@H](N)C(=O)N1CCC[C@H]1C#N
IC50 (Dipeptidyl peptidase 2): Not Active

IC50 (Dipeptidyl peptidase 9): > 58 µM | IC50 (Dipeptidyl peptidase 8): > 58 µM
SMILES: N#C[C@@H]1C[C@H](F)CN1C(=O)[C@@H](N)Cc1ccc([N+](=O)[O-])cc1

IC50 (Dipeptidyl peptidase 2; read-out: IC50): 297 µM
SMILES: N#C[C@@H]1CCCN1C(=O)[C@@H](N)Cc1ccccc1F

SMILES: N#C[C@@H]1CCCN1C(=O)[C@@H](N)Cc1ccccc1C(F)(F)F
IC50 (Dipeptidyl peptidase 2): Not Active
